In ChEMBL document CHEMBL1139946, “1-Aryl-4,6-dihydropyrazolo[4,3-d][1]benzazepin-5(1H)-ones: a new class of antiproliferative agents with selectivity for human leukemia and breast cancer cell lines” (Eur J Med Chem, 2007):

Columns and labels:
[1] = tested on: K562; assay: Antitumor activity against human K562 cells after 48 hrs by sulforhodamine B protein assay; format: functional; conditions: K562, 48 h
Method in brief: (§1)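 Part of the NCI 60-cell-line screen. Compounds tested at five concentrations (10^-8 to 10^-4 M) with continuous exposure for 48 h. Cell growth read by sulforhodamine B protein assay, with percent growth from optical density of treated versus untreated control cultures. GI50 is the concentration giving 50% net growth inhibition.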

[2] = tested on: MDA-MB-435; assay: Antitumor activity against human MDA-MB435 cells after 48 hrs by sulforhodamine B protein assay; format: functional; conditions: MDA-MB-435, 48 h; method in brief: as §1

- GI50 [1]: 100 nM
- GI50 [2]: 200 nM
SMILES: COc1cccc2c1C(=O)c1c(O)c3c(c(O)c1C2=O)C[C@@](O)(C(=O)CO)C[C@@H]3O[C@H]1C[C@H](N)[C@H](O)[C@H](C)O1 [DOXORUBICIN]
